Sampled rows, rich in hits. Any-hit rate of the full collection: about 2.3%.
TRPC6 activator – activators of mouse TRPC6 channel; Q61143; HEK293-TRPC6 membrane potential dye fluorescence; active compounds read high; B-score at 10 µM; actives 0.13% (n = 310,000); AID 2550;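 active means B-score of the integrated fluorescence ratio above library mean plus 3 SD, and starting fluorescence ratio within library mean plus 5 SD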;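 further: higher score means more depolarization so channel activation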
TRPC6 inhibitor – blocks the mouse TRPC6 cation channel | Q61143 | HEK293-TRPC6, membrane potential dye, ACh-evoked depolarization; active compounds read low | B-score at 10 µM | actives 1.1% (n = 310,000);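 active means B-score under library mean minus 3 SD, initial fluorescence not abnormally high, positive integrated signal ratio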;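 further: B-score derived from integrated fluorescence ratio over the kinetic read; more negative B-score means stronger inhibition of depolarization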
TRPC4 act – TRPC4 (mouse) channel activation | HEK293 TRPC4beta/mu-opioid, Fluo4 calcium fluorescence; active compounds read high | Q9QUQ5 | AID 2237 | B-score at 10 µM | actives 0.49% (n = 310,000);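 active means B-score above 5 SD of library B-scores, and initial fluorescence ratio not above library mean plus 5 SD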;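 further: positive B-score marks a calcium rise read as TRPC4 activation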
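Assay system: HEK293 cells stably co-expressing mouse TRPC4beta and mu-opioid receptor / Timing: Fluo4 dye loading 45 min at room temperature, 110 s recording / Signal: Fluo4 calcium-sensitive dye fluorescence, kinetic, 1 Hz baseline / Read-out: integrated baseline-normalised fluorescence ratio, converted to per-well B score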
TRPC4 potent – allosteric potentiators of mouse TRPC4 channel; HEK293 TRPC4beta/mu-opioid, DAMGO EC20, Fluo-4 Ca2+ flux; active compounds read high; B-score at 10 µM; actives 0.42% (n = 310,000); AID 2227; Q9QUQ5;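 active means B-score of calcium response area above 5 SD of library B-scores, with initial fluorescence ratio within 5 SD of library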
TRPC4 inh – TRPC4 (mouse) channel inhibition; HEK293 TRPC4beta/mu-opioid, DAMGO-evoked Fluo4 calcium flux; active compounds read low; B-score at 10 µM; actives 0.39% (n = 300,000);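 active means B-score over 3 SD under the library average, no early fluorescence shift, positive overall ratio signal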
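Assay system: Stable TRPC4beta/mu-opioid receptor HEK293 cells | Reagent: DAMGO in two steps, submaximal then maximal | Compound dosing: Single concentration per test compound | Signal: Fluo4 Ca2+ flux fluorescence | Evaluation: Per-well B score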
Numbers stand for hits; . = inactive; / = no result shown.

SMILES | TRPC6 activator | TRPC6 inhibitor | TRPC4 act | TRPC4 potent | TRPC4 inh
CCOc1ccc(NC(=O)c2c(NC(=O)CNCCN3CCOCC3)sc3c2CCC3)cc1 | . | -5.7 | . | . | .
COc1ccc(NC(=O)c2cc(C)on2)cc1 | . | . | . | . | .
CCCCC(=O)N1CCN(c2nc3ccc(F)cc3s2)CC1 | . | . | 78 | . | .
CN(C)CCCN(C(=O)CCc1ccccc1)c1nc2c(F)cccc2s1 | . | . | . | . | .
NCC(O)COCCC12CC3CC(CC(C3)C1)C2 (stereo not drawn) | . | . | . | . | .
CC(C)C(=O)NNC(=O)c1csc(-c2cccs2)n1 | . | . | . | . | .
CC(C)Oc1ccc(C(=O)NC2CCCCC2)cc1 | . | . | . | . | .
OC(CNCc1ccccc1C(F)(F)F)C(F)(F)F (stereo not drawn) | . | . | . | . | .
COc1ccc(C(CNC(=O)C(C)c2ccc3cc(OC)ccc3c2)N(C)C)cc1 (stereo not drawn) | . | . | 204 | . | .
CCC(=O)NCCc1cc2ccc(C)c(C)c2[nH]c1=O | . | . | . | . | .
COC(=O)C1=C(CCc2ccccc2)NC(=O)NC1c1ccc(Cl)cc1 (stereo not drawn) | . | . | . | 29 | .
COc1cccc(Cn2c(Oc3ccccc3)nc3c2c(=O)n(C)c(=O)n3C)c1 | . | . | . | . | -6
N=c1c2c(-c3ccccc3)c(-c3ccccc3)n(Cc3ccco3)c2ncn1Cc1ccco1 | . | . | 46 | . | .
O=C(CNC(=O)c1ccccc1F)OCC(=O)c1ccc(Cl)s1 | . | . | . | . | .
CC(=O)C1=C(O)C(=O)N(Cc2ccccc2)C1c1ccc([N+](=O)[O-])cc1 (stereo not drawn) | . | . | . | . | -6
COc1ccccc1NC(=O)c1ccc(NC(=O)CSc2n[nH]c(N)n2)cc1 | . | . | . | . | .
O=[N+]([O-])c1ccc(CN2CCN(Cc3c[nH]c4ccccc34)CC2)cc1 | . | . | . | . | -6
CC(C)c1ccc(/C=C2\NC(=S)N(Cc3cccnc3)C2=O)cc1 | . | . | . | . | .
COc1ccc(C(=O)NC(=S)Nc2ccc(CN3CCOCC3)cc2)cc1Br | . | . | . | . | .
COc1ccc(OCC(=O)Nc2ccccc2N2CCN(C)CC2)cc1 | . | . | . | . | -6
COc1ccc(C(CNC(=O)c2oc3ccc(Cl)cc3c2C)N2CCCCC2)cc1 (stereo not drawn) | . | . | . | . | -5
CN1C(=O)Cc2cc(S(=O)(=O)NCc3c(F)cccc3Cl)ccc21 | . | . | . | . | .
Cn1c(-c2ccc(F)cc2)cnc1NCc1ccc(F)cc1 | . | . | . | . | -6
Cc1c(C(=O)N/N=C/c2cccs2)nnn1-c1nonc1N | . | . | . | . | .
C/C(=N\NC(=O)COc1ccc(C)cc1C(C)C)c1ccc(-n2ccnc2)cc1 | . | . | . | 28 | .
SMILES | TRPC6 activator | TRPC6 inhibitor | TRPC4 act | TRPC4 potent | TRPC4 inh
Cc1ccc(/C=C/C(=O)c2ccc(O)cc2)cc1 | . | . | . | . | -6
Oc1ccc(Cl)cc1C1=NNC(c2cccs2)C1 (stereo not drawn) | . | . | . | . | .
Cc1ccccc1NC(=O)CSc1ccncc1 | . | . | . | . | .
O=C(c1ccccc1F)N1CCN(c2ccc([N+](=O)[O-])c3ncccc23)CC1 | . | . | . | . | .
COc1nc(-c2ccccc2Cl)ccc1C#N | . | . | . | . | -6
CC1(C)CC(=O)C(C=NCCc2ccccn2)=C(O)C1 | . | . | 50 | . | .
CCCCOc1ccc(CONS(=O)(=O)c2ccc(NC(C)=O)cc2)cc1Cl | . | . | . | . | .
Cc1nc(SC(C)C(=O)c2c(N)n(C)c(=O)n(C)c2=O)c2c(C)c(C)sc2n1 (stereo not drawn) | . | . | . | . | .
COc1ccc(/C(N)=N/OC(=O)c2ccco2)cc1OC | . | . | . | . | .
Oc1ccc(-c2csc(-c3ccccc3)n2)cc1O | . | . | . | . | -6
CCOC(=O)C1(Cc2ccccc2)CCN(Cc2cn[nH]c2-c2ccccc2)CC1 | . | . | 126 | . | .
COc1ccc(C)cc1N(C(=O)c1snc(C(N)=O)c1N)C(C(=O)NC1CCCCC1)c1ccc(C)o1 (stereo not drawn) | . | . | . | . | -11
CC(=O)c1ccc2c(c1)N(C)c1ccccc1S2 | . | . | . | . | -6
O=c1c2ccccc2nc(SCc2ccccc2)n1CC1CCCO1 (stereo not drawn) | . | . | . | . | -7
CCOc1ccc(N2C(=O)CC(N3CCN(C4CCc5ccccc5C4)CC3)C2=O)cc1 (stereo not drawn) | . | . | . | 14 | .
CC1(C)CC(=O)C(C=NCCN2CCN(C3CC(=O)N(c4cccc(Br)c4)C3=O)CC2)=C(O)C1 (stereo not drawn) | . | . | . | 29 | .
CCOc1ccc2[nH]c(C)c(CN3CCN(CC)CC3)c(=O)c2c1 | . | . | . | . | .
COc1ccc(NC(=O)c2cccc3cccnc23)cc1S(N)(=O)=O | . | . | . | . | .
CSCC(C)N1CCC(Oc2cccc(C(=O)NCc3ccccn3)c2)CC1 (stereo not drawn) | . | -5.7 | . | . | .
C=CCNC(=O)c1c(Br)cnn1-c1ccc(C)cc1 | . | . | . | . | .
COc1ccccc1Nc1nnc(SCC(=O)N2CCCC2)s1 | . | . | . | . | .
O=C(Nc1cnn(C23CC4CC(CC(C4)C2)C3)c1)c1cnn2cccnc12 | . | . | . | 73 | .
Clc1cc(Br)ccc1OCCn1ccnc1 | . | . | 84 | . | -6
Cc1cc(C)c(NC(=O)c2cccs2)c(C)c1NC(=O)c1cccs1 | . | . | . | . | .
N#Cc1ccccc1NC(=O)CNc1ccccc1N1CCCCC1 | . | . | . | . | .
SMILES | TRPC6 activator | TRPC6 inhibitor | TRPC4 act | TRPC4 potent | TRPC4 inh
CCOC(=O)c1c(NC(=O)COC(=O)c2ccccn2)sc(C(=O)N(C)C)c1C | . | . | . | . | .
COCCn1c(=O)[nH]c(=O)c2cc(C(=O)c3cc(Cl)ccc3O)cnc21 | . | . | . | . | .
CCCc1c(-c2ccc(O)cc2)nn(-c2ccc(O)cc2)c1-c1ccc(O)cc1 | . | . | . | 27 | .
CN1CCN(Cc2cccc(Oc3ccc(Cl)cc3)c2)CC1 | . | . | . | 19 | .
CCOc1ccccc1NC(=O)CNS(=O)(=O)c1ccc2nc(C)sc2c1 | . | . | . | . | .
N#Cc1ccc(OCC(O)CN2CCN(c3ncc(C(F)(F)F)cc3Cl)CC2)cc1 (stereo not drawn) | . | . | . | 25 | .

Bioassay records from PubChem BioAssay.
